In ChEMBL document CHEMBL1926569, “Novel (E)-1-(4-methyl-2-(alkylamino)thiazol-5-yl)-3-arylprop-2-en-1-ones as potent antimicrobial agents” (2011):

What was measured:
Aspergillus niger [1] = test: Antifungal activity against Aspergillus niger ATCC 6275 incubated for 72 hrs followed by serial sub-cultivation for 72 hrs by serial dilution technique; format: functional; details: ATCC 6275, 72 h
How it was run: (§1)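 MFC: material from 72 h malt broth microdilution wells was serially sub-cultured into fresh broth plates and incubated a further 72 h at 28 °C. Fungicidal concentration is taken from growth after sub-culture. Duplicate, repeated three times.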

Aspergillus fumigatus [2] = test: Ratio of ketoconazole to compound for Aspergillus fumigatus isolated from human; format: functional
Micrococcus flavus [3] = test: Antibacterial activity against Micrococcus flavus ATCC 10240 after 24 hrs by microdilution method; format: functional; details: ATCC 10240, 24 h
How it was run: (§2)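 Broth microdilution in 96-well plates. Bacterial suspensions were adjusted in sterile saline to 1.0 × 10⁵ CFU/ml, prepared daily and kept at 4 °C. Compound was added to LB broth with 1.0 × 10⁴ CFU per well and shaken at 160 rpm for 24 h at […] (so in the source). MIC is the lowest concentration with no visible growth under a binocular microscope. OD655 was also read. Duplicate, repeated three times.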

Aspergillus ochraceus [4] = test: Antifungal activity against Aspergillus ochraceus ATCC 12066 incubated for 72 hrs followed by serial sub-cultivation for 72 hrs by serial dilution technique; format: functional; details: ATCC 12066, 72 h; how it was run: as §1
Trichoderma viride [5] = test: Ratio of bifonazole to compound for Trichoderma viride IAM 5061; format: functional
Candida albicans [6] = test: Ratio of ketoconazole to compound for Candida albicans isolated from human; format: functional
Penicillium ochrochloron [7] = test: Antifungal activity against Penicillium ochrochloron ATCC 9112 incubated for 72 hrs followed by serial sub-cultivation for 72 hrs by serial dilution technique; format: functional; details: ATCC 9112, 72 h; how it was run: as §1
Listeria monocytogenes [8] = test: Antibacterial activity against Listeria monocytogenes NCTC 7973 after 24 hrs by microdilution method; format: functional; details: NCTC 7973, 24 h; how it was run: as §2
Aspergillus niger [9] = test: Antifungal activity against Aspergillus niger ATCC 6275 after 72 hrs by serial dilution technique; format: functional; details: ATCC 6275, 72 h
How it was run: (§3)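 Modified microdilution in 96-well plates. Fungi were kept on malt agar at 4 °C. Spores were washed off in sterile 0.85% saline with 0.1% Tween 80. Compounds were dissolved at 1 mg/ml in 5% DMSO with 0.1% Tween 80 and added to malt broth with inoculum. Plates were shaken at 160 rpm for 72 h at 28 °C. Duplicate, repeated three times.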

Trichoderma viride [10] = test: Antifungal activity against Trichoderma viride IAM 5061 after 72 hrs by serial dilution technique; format: functional; details: IAM 5061, 72 h; how it was run: as §3
Escherichia coli [11] = test: Antibacterial activity against Escherichia coli ATCC 35210 incubated for 24 hrs followed by serial sub-cultivation for 24 hrs by microdilution; format: functional; details: ATCC 35210, 24 h
How it was run: (§4)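 MBC: after the 24 h LB broth microdilution (1.0 × 10⁴ CFU per well, 160 rpm), wells were serially sub-cultured into fresh broth plates and incubated a further 24 h. MBC is the lowest concentration with no visible growth, taken as 99.5% killing of the original inoculum. Duplicate, repeated three times.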

Aspergillus ochraceus [12] = test: Ratio of ketoconazole to compound for Aspergillus ochraceus ATCC 12066; format: functional
Candida albicans [13] = test: Ratio of bifonazole to compound for Candida albicans isolated from human; format: functional
Aspergillus fumigatus [14] = test: Antifungal activity against Aspergillus fumigatus isolated from human incubated for 72 hrs followed by serial sub-cultivation for 72 hrs by serial dilution technique; format: functional; how it was run: as §1
Pseudomonas aeruginosa [15] = test: Antibacterial activity against Pseudomonas aeruginosa ATCC 27853 incubated for 24 hrs followed by serial sub-cultivation for 24 hrs by microdilution; format: functional; details: ATCC 27853, 24 h; how it was run: as §4
Aspergillus niger [16] = test: Ratio of bifonazole to compound for Aspergillus niger ATCC 6275; format: functional
Aspergillus flavus [17] = test: Antifungal activity against Aspergillus flavus ATCC 9643 incubated for 72 hrs followed by serial sub-cultivation for 72 hrs by serial dilution technique; format: functional; details: ATCC 9643, 72 h; how it was run: as §1
Penicillium ochrochloron [18] = test: Ratio of ketoconazole to compound for Penicillium ochrochloron ATCC 9112; format: functional
Penicillium ochrochloron [19] = test: Antifungal activity against Penicillium ochrochloron ATCC 9112 after 72 hrs by serial dilution technique; format: functional; details: ATCC 9112, 72 h; how it was run: as §3
Candida albicans [20] = test: Antifungal activity against Candida albicans isolated from human incubated for 72 hrs followed by serial sub-cultivation for 72 hrs by serial dilution technique; format: functional; how it was run: as §1
Salmonella typhimurium [21] = test: Antibacterial activity against Salmonella Typhimurium ATCC 13311 after 24 hrs by microdilution method; format: functional, Salmonella enterica subsp. enterica serovar Typhimurium; details: Salmonella enterica, ATCC 13311, 24 h; how it was run: as §2
Pseudomonas aeruginosa [22] = test: Ratio of ampicillin MIC to compound MIC for Pseudomonas aeruginosa ATCC 27853; format: functional
Escherichia coli [23] = test: Antibacterial activity against Escherichia coli ATCC 35210 after 24 hrs by microdilution method; format: functional; details: ATCC 35210, 24 h; how it was run: as §2
Penicillium ochrochloron [24] = test: Ratio of bifonazole to compound for Penicillium ochrochloron ATCC 9112; format: functional
Trichoderma viride [25] = test: Antifungal activity against Trichoderma viride IAM 5061 incubated for 72 hrs followed by serial sub-cultivation for 72 hrs by serial dilution technique; format: functional; details: IAM 5061, 72 h; how it was run: as §1
Aspergillus ochraceus [26] = test: Antifungal activity against Aspergillus ochraceus after 72 hrs by serial dilution technique
Talaromyces funiculosus [27] = test: Antifungal activity against Penicillium funiculosum ATCC 36839 after 72 hrs by serial dilution technique; format: functional; details: ATCC 36839, 72 h; how it was run: as §3
Staphylococcus aureus [28] = test: Antibacterial activity against Staphylococcus aureus ATCC 6538 incubated for 24 hrs followed by serial sub-cultivation for 24 hrs by microdilution method; format: functional; details: ATCC 6538, 24 h; how it was run: as §4
Bacillus cereus [29] = test: Antibacterial activity against clinical isolate of Bacillus cereus incubated for 24 hrs followed by serial sub-cultivation for 24 hrs by microdilution; format: functional; how it was run: as §4
Talaromyces funiculosus [30] = test: Ratio of bifonazole to compound for Penicillium funiculosum ATCC 36839; format: functional
Staphylococcus aureus [31] = test: Antibacterial activity against Staphylococcus aureus ATCC 6538 after 24 hrs by microdilution method; format: functional; details: ATCC 6538, 24 h; how it was run: as §2
Listeria monocytogenes [32] = test: Antibacterial activity against Listeria monocytogenes NCTC 7973 incubated for 24 hrs followed by serial sub-cultivation for 24 hrs by microdilution; format: functional; details: NCTC 7973, 24 h; how it was run: as §4
Aspergillus ochraceus [33] = test: Ratio of bifonazole to compound for Aspergillus ochraceus ATCC 12066; format: functional
Bacillus cereus [34] = test: Antibacterial activity against clinical isolate of Bacillus cereus after 24 hrs by microdilution method; format: functional; how it was run: as §2
Aspergillus ochraceus [35] = test: Antifungal activity against Aspergillus ochraceus ATCC 12066 after 72 hrs by serial dilution technique; format: functional; details: ATCC 12066, 72 h; how it was run: as §3
Micrococcus flavus [36] = test: Antibacterial activity against Micrococcus flavus ATCC 10240 incubated for 24 hrs followed by serial sub-cultivation for 24 hrs by microdilution; format: functional; details: ATCC 10240, 24 h; how it was run: as §4
Aspergillus flavus [37] = test: Antifungal activity against Aspergillus flavus ATCC 9643 after 72 hrs by serial dilution technique; format: functional; details: ATCC 9643, 72 h; how it was run: as §3
Pseudomonas aeruginosa [38] = test: Antibacterial activity against Pseudomonas aeruginosa ATCC 27853 after 24 hrs by microdilution method; format: functional; details: ATCC 27853, 24 h; how it was run: as §2
Talaromyces funiculosus [39] = test: Antifungal activity against Penicillium funiculosum ATCC 36839 incubated for 72 hrs followed by serial sub-cultivation for 72 hrs by serial dilution technique; format: functional; details: ATCC 36839, 72 h; how it was run: as §1
Salmonella typhimurium [40] = test: Antibacterial activity against Salmonella Typhimurium ATCC 13311 incubated for 24 hrs followed by serial sub-cultivation for 24 hrs by microdilution; format: functional, Salmonella enterica subsp. enterica serovar Typhimurium; details: Salmonella enterica, ATCC 13311, 24 h; how it was run: as §4
Enterococcus faecalis [41] = test: Antibacterial activity against Enterococcus faecalis isolated from human after 24 hrs by microdilution method; format: functional; how it was run: as §2
Enterococcus faecalis [42] = test: Antibacterial activity against Enterococcus faecalis isolated from human incubated for 24 hrs followed by serial sub-cultivation for 24 hrs by microdilution; format: functional; how it was run: as §4
Candida albicans [43] = test: Antifungal activity against Candida albicans isolated from human after 72 hrs by serial dilution technique; format: functional; how it was run: as §3

CCNc1nc(C)c(C(=O)/C=C/c2ccc([N+](=O)[O-])cc2)s1
63.1 µM: MFC (Aspergillus niger [1]) | MFC (Aspergillus fumigatus [14]) | MBC (Pseudomonas aeruginosa [15]) | MIC (Penicillium ochrochloron [19]) | MFC (Candida albicans [20]) | MFC (Trichoderma viride [25]) | MIC (Bacillus cereus [34]) | MIC (Aspergillus ochraceus [35]) | MIC (Aspergillus flavus [37]) | MFC (Talaromyces funiculosus [39]) | MBC (Salmonella typhimurium [40]) | MBC (Enterococcus faecalis [42])
10: Ratio (Aspergillus fumigatus [2]) | Ratio (Trichoderma viride [5]) | Ratio (Candida albicans [6]) | Ratio (Aspergillus ochraceus [12]) | Ratio (Candida albicans [13]) | Ratio (Aspergillus niger [16]) | Ratio (Penicillium ochrochloron [18]) | Ratio (Pseudomonas aeruginosa [22]) | Ratio (Penicillium ochrochloron [24]) | Ratio (Talaromyces funiculosus [30]) | Ratio (Aspergillus ochraceus [33])
31.5 µM: MIC (Talaromyces funiculosus [27]) | MIC (Candida albicans [43])
78.8 µM: MFC (Aspergillus ochraceus [4]) | MFC (Penicillium ochrochloron [7]) | MFC (Aspergillus flavus [17])
94.6 µM: MIC (Micrococcus flavus [3]) | MIC (Listeria monocytogenes [8]) | MBC (Escherichia coli [11]) | MIC (Escherichia coli [23]) | MBC (Staphylococcus aureus [28]) | MBC (Bacillus cereus [29]) | MIC (Staphylococcus aureus [31]) | MBC (Listeria monocytogenes [32]) | MBC (Micrococcus flavus [36])
47.3 µM: MIC (Aspergillus niger [9]) | MIC (Trichoderma viride [10]) | MIC (Salmonella typhimurium [21]) | MIC (Aspergillus ochraceus [26]) | MIC (Pseudomonas aeruginosa [38]) | MIC (Enterococcus faecalis [41])

CC1(C)S[C@@H]2[C@H](NC(=O)[C@H](N)c3ccccc3)C(=O)N2[C@H]1C(=O)O [AMPICILLIN]
372 µM: MIC (Listeria monocytogenes [8]) | MIC (Escherichia coli [23]) | MBC (Staphylococcus aureus [28]) | MBC (Bacillus cereus [29]) | MBC (Micrococcus flavus [36]) | MBC (Enterococcus faecalis [42])
492 µM: MBC (Escherichia coli [11]) | MBC (Salmonella typhimurium [40])
1240 µM: MBC (Pseudomonas aeruginosa [15])
744 µM: MBC (Listeria monocytogenes [32]) | MIC (Pseudomonas aeruginosa [38])
248 µM: MIC (Micrococcus flavus [3]) | MIC (Salmonella typhimurium [21]) | MIC (Staphylococcus aureus [31]) | MIC (Bacillus cereus [34]) | MIC (Enterococcus faecalis [41])

c1ccc(-c2ccc(C(c3ccccc3)n3ccnc3)cc2)cc1 (stereo unspecified) [BIFONAZOLE]
320 µM: MIC (Candida albicans [43])
480 µM: MIC (Aspergillus niger [9]) | MIC (Penicillium ochrochloron [19]) | MFC (Candida albicans [20]) | MIC (Aspergillus ochraceus [26]) | MIC (Aspergillus ochraceus [35]) | MIC (Aspergillus flavus [37])
800 µM: MFC (Aspergillus ochraceus [4]) | MFC (Trichoderma viride [25]) | MFC (Talaromyces funiculosus [39])
640 µM: MFC (Aspergillus niger [1]) | MFC (Penicillium ochrochloron [7]) | MIC (Trichoderma viride [10]) | MFC (Aspergillus fumigatus [14]) | MFC (Aspergillus flavus [17]) | MIC (Talaromyces funiculosus [27])

CN[C@@H]1[C@H](O[C@H]2[C@H](O[C@H]3[C@H](O)[C@@H](O)[C@H](N=C(N)N)[C@@H](O)[C@@H]3N=C(N)N)O[C@@H](C)[C@]2(O)C=O)O[C@@H](CO)[C@H](O)[C@H]1O [STREPTOMYCIN]
43 µM: MIC (Bacillus cereus [34]) | MIC (Enterococcus faecalis [41])
86 µM: MIC (Micrococcus flavus [3]) | MBC (Bacillus cereus [29]) | MBC (Enterococcus faecalis [42])
258 µM: MIC (Listeria monocytogenes [8])
344 µM: MBC (Escherichia coli [11]) | MBC (Pseudomonas aeruginosa [15]) | MBC (Staphylococcus aureus [28]) | MBC (Salmonella typhimurium [40])
172 µM: MIC (Salmonella typhimurium [21]) | MIC (Escherichia coli [23]) | MIC (Staphylococcus aureus [31]) | MBC (Micrococcus flavus [36]) | MIC (Pseudomonas aeruginosa [38])
516 µM: MBC (Listeria monocytogenes [32])
